The values below come from publication PMC4476059 (Cell, 2015).

Common to all, as to type: cell-based
Assay [1] deals with T1, full-length wild-type LPA1 (Homo sapiens, UniProt Q92633). Put plainly: Ca2+ mobilization assay in B103 cells expressing full-length wild-type LPA1. To be noted: read-out: EC50, Ca2+ mobilization assay; B103 cells heterologously expressing full-length wild-type LPA1; normalized to 3 μM 1-oleoyl-LPA (Figure 6D). In general terms: A change in cytosolic calcium serves as a functional read-out for many receptors and channels.
T1 sequence (Q92633 whole entry): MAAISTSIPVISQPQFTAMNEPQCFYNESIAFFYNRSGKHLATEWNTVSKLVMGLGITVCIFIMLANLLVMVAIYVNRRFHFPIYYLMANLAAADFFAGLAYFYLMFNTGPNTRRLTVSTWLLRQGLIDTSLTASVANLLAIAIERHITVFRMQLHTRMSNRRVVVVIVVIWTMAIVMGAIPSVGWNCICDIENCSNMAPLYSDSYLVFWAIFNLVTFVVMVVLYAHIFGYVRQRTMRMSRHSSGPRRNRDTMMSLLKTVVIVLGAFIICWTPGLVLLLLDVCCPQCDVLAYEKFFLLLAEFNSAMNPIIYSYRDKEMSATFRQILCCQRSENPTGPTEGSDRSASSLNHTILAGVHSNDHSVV

Assay [2] has as its target T1, full-length wild-type LPA1. Put plainly: cAMP assay. Conditions: read-out: EC50, cAMP assay; B103 cells expressing full-length wild-type LPA1; 10 μM forskolin; n=2 (Figure 6D).
The target of assay [3] is T2, LPA1 (Homo sapiens, UniProt Q92633). As to the kind of experiment: Neurite retraction assay in B103 cells expressing LPA1. To be noted: stable cell line expressing LPA1, 15 min treatment. In short, it runs like this: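 B103 rat neuroblastoma stable line carrying HA-tagged full-length human LPA1 (G418-selected, sorted for high anti-HA staining), serum-starved overnight in FreeStyle 293 medium. Cells were given ligands for 15 min at 37°C, washed, and fixed in 2% paraformaldehyde. Under the microscope, round cells lacking neurite extensions were counted and expressed as a percentage of observed cells.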
T2 sequence (Q92633 whole entry): as above

Assay [4] has as its target T2, LPA1. Put plainly: F-actin stress fiber formation assay in B103 cells expressing LPA1. Conditions: 15 min treatment. The gist of the method:
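Rat neuroblastoma B103 cells stably expressing HA-tagged full-length human LPA1 (G418 selection, FACS-sorted for high anti-HA signal), starved overnight in FreeStyle 293 medium, then exposed to ligands for 15 min at 37°C. Cells were fixed with 2% paraformaldehyde, washed with 0.3% Triton X-100 in PBS, stained with 1 μg/mL rhodamine-phalloidin for 30 min at room temperature, and imaged by confocal microscopy.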

SMILES strings stand for the structures.

The EC50 is the concentration giving half of the maximal effect. For the compound `CCCCC/C=C\C/C=C\C/C=C\C/C=C\CCCC(=O)OC[C@@H](O)COP(=O)(O)O` [1-ALPA, 1-arachidonoyl-LPA], the EC50 in assay [1] was determined as 1120 ± 1480 nM.
In the case of `CCCCCCCC/C=C\CCCCCCCC(=O)OCC(O)COP(=O)(O)O` (centres unmarked) [LPA 18:1 sn1, 1-oleoyl-LPA], the EC50 in assay [2] amounted to 0.345 ± 0.202 nM; in assay [1], 146 ± 74 nM.
`CCCCC/C=C\C/C=C\C/C=C\C/C=C\CCCC(=O)NCCOP(=O)(O)O` [pAEA]: the “Neurite retraction (cell morphology change mediated by LPA1)” value on LPA1 [3] is “robust activation”. For the same compound, on LPA1 [4], the “F-actin stress fiber formation” value is on record as “activated”.
